ChEMBL document CHEMBL5532695, “4-Trifluoromethyl bithiazoles as broad-spectrum antimicrobial agents for virus-related bacterial infections or co-infections” (RSC Med Chem, 2024)

Tests used:
[1] = biological target: Phosphatidylinositol 4-kinase beta (Homo sapiens, UniProt Q9UBF8); assay: Inhibition of recombinant full length his tagged PI4KB (unknown origin) incubated for 10 mins in presence of ATP by ADP-glo kinase assay
[2] = Cytotoxicity against human HeLa cells assessed as reduction in cell viability by MTT assay; assay type: toxicity, cell-based
Procedure, shortened: (§1)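 MTT viability on HeLa or VeroE6 cells, run in parallel with the antiviral assays. CC50 from variable-slope sigmoidal dose–response regression.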

[3] = Cytotoxicity against african green monkey Vero E6 cells assessed as reduction in cell viability by MTT assay; assay type: toxicity, cell-based; conditions: chlorocebus sabaeus, Vero E6 cells (Vero C1008); procedure, shortened: as §1
[4] = tested on: Bacillus subtilis; assay: Antibacterial activity against Bacillus subtilis ATCC 6633 assessed as reduction in microbial growth measured after 18 hrs by CLSI based broth microdilution method; assay type: functional
Procedure, shortened: (§2)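 MIC by CLSI broth microdilution in Mueller–Hinton medium, triplicate. Inoculum 5 × 10^4 CFU per well. Compounds taken up in DMSO (50 mg mL−1 stock) and diluted in medium. Read after 18 h at 35 ± 2 °C.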

[5] = tested on: Enterococcus faecalis; assay: Antibacterial activity against Enterococcus faecalis ATCC 29212 assessed as reduction in microbial growth measured after 18 hrs by CLSI based broth microdilution method; assay type: functional; procedure, shortened: as §2
[6] = tested on: Streptococcus pyogenes; assay: Antibacterial activity against Streptococcus pyogenes ATCC 12344 assessed as reduction in microbial growth measured after 18 hrs by CLSI based broth microdilution method; assay type: functional; procedure, shortened: as §2
[7] = tested on: Staphylococcus aureus; assay: Antibacterial activity against Staphylococcus aureus ATCC 25923 assessed as reduction in microbial growth measured after 18 hrs by CLSI based broth microdilution method; assay type: functional; procedure, shortened: as §2
[8] = tested on: Escherichia coli; assay: Synergistic antibacterial activity against Escherichia coli CCUGT incubated for 18 to 24 hrs in presence of colistin by broth microdilution method; assay type: functional; conditions: time 18-24 hrs
[9] = tested on: Klebsiella pneumoniae; assay: Synergistic antibacterial activity against Klebsiella pneumoniae ATCC 13833 incubated for 18 to 24 hrs in presence of colistin by broth microdilution method; assay type: functional; conditions: time 18-24 hrs
[10] = tested on: Acinetobacter baumannii; assay: Synergistic antibacterial activity against Acinetobacter baumannii ATCC 17978 incubated for 18 to 24 hrs in presence of colistin by broth microdilution method; assay type: functional; conditions: time 18-24 hrs
[11] = tested on: Pseudomonas aeruginosa; assay: Synergistic antibacterial activity against Pseudomonas aeruginosa ATCC 27853 incubated for 18 to 24 hrs in presence of colistin by broth microdilution method; assay type: functional; conditions: time 18-24 hrs
[12] = tested on: rhinovirus A16; assay: microbe, parasite or virus in culture; conditions: Rhinovirus A, HeLa, 48 h
[13] = tested on: enterovirus D68; assay: microbe, parasite or virus in culture; conditions: Enterovirus D, HeLa, 48 h
[14] = tested on: Zika virus; assay: microbe, parasite or virus in culture; conditions: Vero C1008, 72 h
[15] = tested on: Bacillus subtilis; assay: Bactericidal activity against Bacillus subtilis ATCC 6633 assessed as reduction in microbial growth measured after 18 hrs by CLSI based broth microdilution method; assay type: functional
Procedure, shortened: (§3)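 MBC by CLSI broth microdilution in Mueller–Hinton medium, triplicate. Inoculum 5 × 10^4 CFU per well. Read after 18 h at 35 ± 2 °C.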

[16] = tested on: Enterococcus faecalis; assay: Bactericidal activity against Enterococcus faecalis ATCC 29212 assessed as reduction in microbial growth measured after 18 hrs by CLSI based broth microdilution method; assay type: functional; procedure, shortened: as §3
[17] = tested on: Streptococcus pyogenes; assay: Bactericidal activity against Streptococcus pyogenes ATCC 12344 assessed as reduction in microbial growth measured after 18 hrs by CLSI based broth microdilution method; assay type: functional; procedure, shortened: as §3
[18] = tested on: Staphylococcus aureus; assay: Bactericidal activity against Staphylococcus aureus ATCC 25923 assessed as reduction in microbial growth measured after 18 hrs by CLSI based broth microdilution method; assay type: functional; procedure, shortened: as §3
[19] = tested on: Staphylococcus aureus; assay: Antibacterial activity against methicillin-resistant Staphylococcus aureus ATCC 43300 assessed as reduction in microbial growth measured after 18 hrs by CLSI based broth microdilution method; assay type: functional
Procedure, shortened: (§4)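 Gram-positive clinical isolates; compounds dissolved in DMSO (50 mg mL−1 stock) and diluted in medium; MIC by CLSI broth microdilution in Mueller–Hinton medium, inoculum 5 × 10^4 CFU per well, read after 18 h at 35 ± 2 °C; triplicate.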

[20] = tested on: Staphylococcus aureus; assay: Bactericidal activity against methicillin-resistant Staphylococcus aureus ATCC 43300 assessed as reduction in microbial growth measured after 18 hrs by CLSI based broth microdilution method; assay type: functional
[21] = tested on: Staphylococcus warneri; assay: Antibacterial activity against oxacillin-resistant Staphylococcus warneri SI-5/2011 assessed as reduction in microbial growth measured after 18 hrs by CLSI based broth microdilution method; assay type: functional; procedure, shortened: as §4
[22] = tested on: Staphylococcus warneri; assay: Bactericidal activity against oxacillin-resistant Staphylococcus warneri SI-5/2011 assessed as reduction in microbial growth measured after 18 hrs by CLSI based broth microdilution method; assay type: functional
[23] = tested on: Staphylococcus haemolyticus; assay: Antibacterial activity against oxacillin-resistant Staphylococcus haemolyticus SI-6/2011 assessed as reduction in microbial growth measured after 18 hrs by CLSI based broth microdilution method; assay type: functional; procedure, shortened: as §4
[24] = tested on: Staphylococcus haemolyticus; assay: Bactericidal activity against oxacillin-resistant Staphylococcus haemolyticus SI-6/2011 assessed as reduction in microbial growth measured after 18 hrs by CLSI based broth microdilution method; assay type: functional
[25] = tested on: Staphylococcus epidermidis; assay: Antibacterial activity against linezolid-resistant Staphylococcus epidermidis SI-1266 assessed as reduction in microbial growth measured after 18 hrs by CLSI based broth microdilution method; assay type: functional; procedure, shortened: as §4
[26] = tested on: Staphylococcus epidermidis; assay: Bactericidal activity against linezolid-resistant Staphylococcus epidermidis SI-1266 assessed as reduction in microbial growth measured after 18 hrs by CLSI based broth microdilution method; assay type: functional
[27] = tested on: Enterococcus faecium; assay: Antibacterial activity against Vancomycin/teicoplanin resistant Enterococcus faecium SI-759 assessed as reduction in microbial growth measured after 18 hrs by CLSI based broth microdilution method; assay type: functional; procedure, shortened: as §4
[28] = tested on: Enterococcus faecium; assay: Bactericidal activity against Vancomycin/teicoplanin resistant Enterococcus faecium SI-759 assessed as reduction in microbial growth measured after 18 hrs by CLSI based broth microdilution method; assay type: functional
[29] = tested on: Enterococcus faecium; assay: Antibacterial activity against Vancomycin resistant Enterococcus faecium SI-1831 assessed as reduction in microbial growth measured after 18 hrs by CLSI based broth microdilution method; assay type: functional; procedure, shortened: as §4
[30] = tested on: Enterococcus faecium; assay: Bactericidal activity against Vancomycin resistant Enterococcus faecium SI-1831 assessed as reduction in microbial growth measured after 18 hrs by CLSI based broth microdilution method; assay type: functional
[31] = tested on: Enterococcus faecium; assay: Antibacterial activity against Vancomycin resistant Enterococcus faecium SI-3856B assessed as reduction in microbial growth measured after 18 hrs by CLSI based broth microdilution method; assay type: functional; procedure, shortened: as §4
[32] = tested on: Enterococcus faecium; assay: Bactericidal activity against Vancomycin resistant Enterococcus faecium SI-3856B assessed as reduction in microbial growth measured after 18 hrs by CLSI based broth microdilution method; assay type: functional
[33] = tested on: Zika virus; conditions: vero e6
[34] = tested on: rhinovirus A16; conditions: hela
[35] = tested on: enterovirus D68; conditions: hela

Sequence of Phosphatidylinositol 4-kinase beta (Q9UBF8 whole entry): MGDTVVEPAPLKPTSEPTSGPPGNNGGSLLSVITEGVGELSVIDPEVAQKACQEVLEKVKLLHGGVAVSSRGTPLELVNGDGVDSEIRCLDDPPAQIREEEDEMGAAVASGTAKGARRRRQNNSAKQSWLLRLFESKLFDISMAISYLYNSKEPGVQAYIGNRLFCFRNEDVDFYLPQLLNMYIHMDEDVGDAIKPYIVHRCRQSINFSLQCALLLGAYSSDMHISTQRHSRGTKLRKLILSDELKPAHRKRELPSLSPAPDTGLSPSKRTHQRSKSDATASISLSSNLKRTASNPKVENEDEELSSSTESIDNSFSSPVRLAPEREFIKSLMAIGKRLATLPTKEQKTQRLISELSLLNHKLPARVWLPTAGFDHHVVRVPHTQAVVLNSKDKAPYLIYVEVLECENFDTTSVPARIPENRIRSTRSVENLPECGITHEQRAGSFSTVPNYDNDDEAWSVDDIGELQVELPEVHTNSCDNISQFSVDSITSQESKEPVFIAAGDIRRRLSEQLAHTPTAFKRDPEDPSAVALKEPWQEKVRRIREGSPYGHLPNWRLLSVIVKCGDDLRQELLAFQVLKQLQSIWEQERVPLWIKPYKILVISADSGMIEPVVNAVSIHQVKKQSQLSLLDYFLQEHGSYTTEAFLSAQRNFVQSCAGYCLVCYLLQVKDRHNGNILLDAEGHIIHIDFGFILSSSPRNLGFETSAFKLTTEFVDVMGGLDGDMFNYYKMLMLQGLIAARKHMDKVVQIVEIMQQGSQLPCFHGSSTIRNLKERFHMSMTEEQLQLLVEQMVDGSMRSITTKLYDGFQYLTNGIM

Structure (SMILES)	IC50 [1]	CC50 [2]	CC50 [3]	MIC [4]	MIC [5]	MIC [6]	MIC [7]	MAC [8]	MAC [9]	MAC [10]	MAC [11]	IC50 [12]	IC50 [13]	IC50 [14]	MBC [15]	MBC [16]	MBC [17]	MIC [19]	MBC [20]	MIC [21]	further results
CC(C)(C)C(=O)Nc1nc(C(F)(F)F)c(-c2c[nH]c(Nc3cccc(C(F)(F)F)c3)n2)s1	Not Active	> 50 µM	> 50 µM	> 32 µg/mL	> 32 µg/mL	> 32 µg/mL	> 32 µg/mL	32 µg/mL	>64 µg/mL	16 µg/mL	>64 µg/mL	10.4 µM	5.74 µM	8.52 µM							
CC(C)(C)C(=O)Nc1nc(C(F)(F)F)c(-c2csc(Nc3cc(C(=O)O)cc(C(F)(F)F)c3)n2)s1		> 50 µM	> 50 µM	16 µg/mL	32 µg/mL	4 µg/mL	16 µg/mL	>64 µg/mL	>64 µg/mL	>64 µg/mL	>64 µg/mL	9.52 µM	4.18 µM		16 µg/mL	> 32 µg/mL	4 µg/mL	8 µg/mL	> 64 µg/mL	16 µg/mL	MBC [18]: < 32 µg/mL; MBC [22]: > 64 µg/mL; MIC [23]: 16 µg/mL; MBC [24]: > 64 µg/mL; MIC [25]: 16 µg/mL; MBC [26]: 64 µg/mL; MIC [27]: 16 µg/mL; MBC [28]: > 64 µg/mL; MIC [29]: 16 µg/mL; MBC [30]: > 64 µg/mL; MIC [31]: 32 µg/mL; MBC [32]: > 64 µg/mL; IC50 [33]: Not Active
O=C(O)c1cc(Nc2nc(-c3sc(NC(=O)c4ccccc4)nc3C(F)(F)F)cs2)cc(C(F)(F)F)c1		> 50 µM	> 50 µM	4 µg/mL	2 µg/mL	2 µg/mL	> 32 µg/mL	>64 µg/mL	>64 µg/mL	>64 µg/mL	>64 µg/mL				32 µg/mL	> 32 µg/mL	> 32 µg/mL	> 64 µg/mL	> 64 µg/mL	> 64 µg/mL	MBC [22]: > 64 µg/mL; MIC [23]: 32 µg/mL; MBC [24]: > 64 µg/mL; MIC [25]: 32 µg/mL; MBC [26]: > 64 µg/mL; MIC [27]: 64 µg/mL; MBC [28]: > 64 µg/mL; MIC [29]: > 64 µg/mL; MBC [30]: > 64 µg/mL; MIC [31]: > 64 µg/mL; MBC [32]: > 64 µg/mL; IC50 [34]: Not Active; IC50 [35]: Not Active; IC50 [33]: Not Active
COC(=O)c1cc(Nc2nc(-c3sc(NC(=O)C(C)(C)C)nc3C(F)(F)F)cs2)cc(C(F)(F)F)c1	Not Active	47.3 µM	> 50 µM	> 32 µg/mL	> 32 µg/mL	> 32 µg/mL	> 32 µg/mL	>64 µg/mL	>64 µg/mL	>64 µg/mL	>64 µg/mL	0.25 µM	2.01 µM	6.13 µM							
